{"source": "ChEMBL document CHEMBL1127293", "about": "“Mobilization of iron by chiral and achiral anionic 3-hydroxypyrid-4-ones” (1994)", "key": {"[1]": {"tested_on": "Rattus norvegicus", "assay": "Urinary iron excretion was measured after giving oral dose of 1 mmol/kg during treatment period in rat", "type": "functional, Urine", "how_it_was_run": "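Female Sprague-Dawley rats as own controls; under ether anesthesia at about 6 p.m., gavage of 1 mL Millipore water (control period) or chelator solution, 1 mL per 200 g rat. Urine collected 15 h overnight in metabolic cages separating feces, tap water ad libitum. Iron by atomic absorption at 248.3 nm; significance p ≤ 0.05.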"}, "[2]": {"tested_on": "Rattus norvegicus", "assay": "Biliary excretion of iron was measured after giving intravenous dose of 0.2 mmol/kg during treatment period in rat", "type": "functional", "how_it_was_run": "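Female Sprague-Dawley rats, previously untreated, served as their own controls. Biliary iron collected 0.5 h for control, then 2 h after tail-vein injection (warm-water tail passage beforehand) under anesthesia; animals recovered between periods and were kept in metabolic cages with free tap water. Iron measured by atomic absorption at 248.3 nm; rate as μg Fe/h.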"}}, "data": [{"compound": "CSCCC(C(=O)O)n1ccc(=O)c(O)c1C", "note": "(stereo not given)", "values": [{"measurement": "urinary iron excretion", "setting": "[1]", "result": 1740, "unit": "µg/15 h"}, {"measurement": "biliary iron excretion", "setting": "[2]", "result": 12700, "unit": "µg/h"}]}, {"compound": "Cc1c(O)c(=O)ccn1C(CO)C(=O)O", "note": "(stereo not given)", "values": [{"measurement": "urinary iron excretion", "setting": "[1]", "result": 1790, "unit": "µg/15 h"}, {"measurement": "biliary iron excretion", "setting": "[2]", "result": 4180, "unit": "µg/h"}]}, {"compound": "Cc1c(O)c(=O)ccn1[C@H](C)C(=O)O", "values": [{"measurement": "Treatment period", "setting": "[1]", "result": 4010}, {"measurement": "Treatment period", "setting": "[2]", "result": 4580}]}, {"compound": "Cc1c(O)c(=O)ccn1[C@@H](C)C(=O)O", "values": [{"measurement": "Treatment period", "setting": "[1]", "result": 3840}, {"measurement": "Treatment period", "setting": "[2]", "result": 6240}]}, {"compound": "Cc1c(O)c(=O)ccn1-c1ccc(C(=O)O)cc1", "values": [{"measurement": "urinary iron excretion", "setting": "[1]", "result": 1110, "unit": "µg/15 h"}, {"measurement": "biliary iron excretion", "setting": "[2]", "result": 9390, "unit": "µg/h"}]}, {"compound": "Cc1c(O)c(=O)ccn1Cc1ccc(C(=O)O)cc1", "values": [{"measurement": "urinary iron excretion", "setting": "[1]", "result": 1550, "unit": "µg/15 h"}, {"measurement": "biliary iron excretion", "setting": "[2]", "result": 13700, "unit": "µg/h"}]}, {"compound": "Cc1c(O)c(=O)ccn1C(CCC(=O)O)C(=O)O", "note": "(stereo not given)", "values": [{"measurement": "urinary iron excretion", "setting": "[1]", "result": 170, "unit": "µg/15 h"}, {"measurement": "biliary iron excretion", "setting": "[2]", "result": 1150, "unit": "µg/h"}]}, {"compound": "Cc1c(O)c(=O)ccn1C(CC(C)C)C(=O)O", "note": "(stereo not given)", "values": [{"measurement": "urinary iron excretion", "setting": "[1]", "result": 8550, "unit": "µg/15 h"}, {"measurement": "biliary iron excretion", "setting": "[2]", "result": 11600, "unit": "µg/h"}]}, {"compound": "Cc1c(O)c(=O)ccn1C(Cc1ccccc1)C(=O)O", "note": "(stereo not given)", "values": [{"measurement": "urinary iron excretion", "setting": "[1]", "result": 1280, "unit": "µg/15 h"}, {"measurement": "biliary iron excretion", "setting": "[2]", "result": 8300, "unit": "µg/h"}]}, {"compound": "Cc1c(O)c(=O)ccn1C", "note": "[DEFERIPRONE]", "values": [{"measurement": "urinary iron excretion", "setting": "[1]", "result": 17300, "unit": "µg/15 h"}, {"measurement": "biliary iron excretion", "setting": "[2]", "result": 4810, "unit": "µg/h"}]}]}
